Measured values from ChEMBL document CHEMBL3352149, “Promiscuity and selectivity in covalent enzyme inhibition: a systematic study of electrophilic fragments” (J Med Chem, 2014).
Activity calls are given as the source filed them. The rule behind the calls is not given here.

What was measured:
Escherichia coli [1] = assay: Inhibition of wild-type Escherichia coli MurF compound preincubated for 10 mins before substrate addition at 25 uM measured after 15 mins by LC-MS method
Method in brief: (§1)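 E. coli wild-type enzyme (4 nM) was preincubated with 25 μM compound for 10 min at 37 °C. Enzymatically generated nucleotide-sugar substrate (~200 μM) plus ATP (~200 μM), or NADPH 200 μM for MurB, was added for 10 min. Reactions were started with amino-acid cosubstrate (MurC–F) or EP-UNAG (MurB), run 15 min at 37 °C, and quenched with formic acid. Product was measured by negative-ESI LC-MS EIC peak area. MgCl2: MurC 10, MurD/E 2, MurF 5 mM; MurB had 5 mM KCl. All in 50 mM NH4HCO3, 0.07% BSA, 1% DMSO; triplicate.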

[2] = molecular target: Genome polyprotein (dengue virus type 2) (UniProt P12823); assay: Inhibition of Dengue virus serotype 2 NS2B-NS3 protease at 50 uM
Escherichia coli [3] = assay: Inhibition of wild-type Escherichia coli MurC compound preincubated for 10 mins before substrate addition at 25 uM measured after 15 mins by LC-MS method; method in brief: as §1
Escherichia coli [4] = assay: Inhibition of wild-type Escherichia coli MurE compound preincubated for 10 mins before substrate addition at 25 uM measured after 15 mins by LC-MS method; method in brief: as §1
Escherichia coli [5] = assay: Inhibition of Escherichia coli MetAP at 25 uM after 20 mins by HPLC analysis
Method in brief: (§2)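 Endpoint assay. Enzyme (50 nM) was preincubated with 25 μM compound for 20 min at 37 °C in 50 mM Tris pH 7.5, 100 mM NaCl, 100 μM CoCl2, 0.075% BSA. MGMM substrate (400 μM) was then added for 15 min (human MetAP-1) or 20 min (E. coli MetAP). Reactions were stopped with TFA. GMM product was quantified by RP-HPLC, UV 214 nm. Triplicate.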

Escherichia coli [6] = assay: Induction of covalent MurB enzyme adduct formation preincubated with UNAG substrate for 10 mins compound treated at 300 uM after 1 hr by ESI-MS analysis
[7] = molecular target: Methionine aminopeptidase 1 (Homo sapiens) (UniProt P53582); assay: Inhibition of human MetAP at 25 uM after 20 mins by HPLC analysis; method in brief: as §2
[8] = molecular target: Genome polyprotein (West Nile virus) (UniProt P06935); assay: Inhibition of West Nile virus NS2B-NS3 protease at 50 uM
Genome polyprotein (West Nile virus), sequence (P06935 whole entry): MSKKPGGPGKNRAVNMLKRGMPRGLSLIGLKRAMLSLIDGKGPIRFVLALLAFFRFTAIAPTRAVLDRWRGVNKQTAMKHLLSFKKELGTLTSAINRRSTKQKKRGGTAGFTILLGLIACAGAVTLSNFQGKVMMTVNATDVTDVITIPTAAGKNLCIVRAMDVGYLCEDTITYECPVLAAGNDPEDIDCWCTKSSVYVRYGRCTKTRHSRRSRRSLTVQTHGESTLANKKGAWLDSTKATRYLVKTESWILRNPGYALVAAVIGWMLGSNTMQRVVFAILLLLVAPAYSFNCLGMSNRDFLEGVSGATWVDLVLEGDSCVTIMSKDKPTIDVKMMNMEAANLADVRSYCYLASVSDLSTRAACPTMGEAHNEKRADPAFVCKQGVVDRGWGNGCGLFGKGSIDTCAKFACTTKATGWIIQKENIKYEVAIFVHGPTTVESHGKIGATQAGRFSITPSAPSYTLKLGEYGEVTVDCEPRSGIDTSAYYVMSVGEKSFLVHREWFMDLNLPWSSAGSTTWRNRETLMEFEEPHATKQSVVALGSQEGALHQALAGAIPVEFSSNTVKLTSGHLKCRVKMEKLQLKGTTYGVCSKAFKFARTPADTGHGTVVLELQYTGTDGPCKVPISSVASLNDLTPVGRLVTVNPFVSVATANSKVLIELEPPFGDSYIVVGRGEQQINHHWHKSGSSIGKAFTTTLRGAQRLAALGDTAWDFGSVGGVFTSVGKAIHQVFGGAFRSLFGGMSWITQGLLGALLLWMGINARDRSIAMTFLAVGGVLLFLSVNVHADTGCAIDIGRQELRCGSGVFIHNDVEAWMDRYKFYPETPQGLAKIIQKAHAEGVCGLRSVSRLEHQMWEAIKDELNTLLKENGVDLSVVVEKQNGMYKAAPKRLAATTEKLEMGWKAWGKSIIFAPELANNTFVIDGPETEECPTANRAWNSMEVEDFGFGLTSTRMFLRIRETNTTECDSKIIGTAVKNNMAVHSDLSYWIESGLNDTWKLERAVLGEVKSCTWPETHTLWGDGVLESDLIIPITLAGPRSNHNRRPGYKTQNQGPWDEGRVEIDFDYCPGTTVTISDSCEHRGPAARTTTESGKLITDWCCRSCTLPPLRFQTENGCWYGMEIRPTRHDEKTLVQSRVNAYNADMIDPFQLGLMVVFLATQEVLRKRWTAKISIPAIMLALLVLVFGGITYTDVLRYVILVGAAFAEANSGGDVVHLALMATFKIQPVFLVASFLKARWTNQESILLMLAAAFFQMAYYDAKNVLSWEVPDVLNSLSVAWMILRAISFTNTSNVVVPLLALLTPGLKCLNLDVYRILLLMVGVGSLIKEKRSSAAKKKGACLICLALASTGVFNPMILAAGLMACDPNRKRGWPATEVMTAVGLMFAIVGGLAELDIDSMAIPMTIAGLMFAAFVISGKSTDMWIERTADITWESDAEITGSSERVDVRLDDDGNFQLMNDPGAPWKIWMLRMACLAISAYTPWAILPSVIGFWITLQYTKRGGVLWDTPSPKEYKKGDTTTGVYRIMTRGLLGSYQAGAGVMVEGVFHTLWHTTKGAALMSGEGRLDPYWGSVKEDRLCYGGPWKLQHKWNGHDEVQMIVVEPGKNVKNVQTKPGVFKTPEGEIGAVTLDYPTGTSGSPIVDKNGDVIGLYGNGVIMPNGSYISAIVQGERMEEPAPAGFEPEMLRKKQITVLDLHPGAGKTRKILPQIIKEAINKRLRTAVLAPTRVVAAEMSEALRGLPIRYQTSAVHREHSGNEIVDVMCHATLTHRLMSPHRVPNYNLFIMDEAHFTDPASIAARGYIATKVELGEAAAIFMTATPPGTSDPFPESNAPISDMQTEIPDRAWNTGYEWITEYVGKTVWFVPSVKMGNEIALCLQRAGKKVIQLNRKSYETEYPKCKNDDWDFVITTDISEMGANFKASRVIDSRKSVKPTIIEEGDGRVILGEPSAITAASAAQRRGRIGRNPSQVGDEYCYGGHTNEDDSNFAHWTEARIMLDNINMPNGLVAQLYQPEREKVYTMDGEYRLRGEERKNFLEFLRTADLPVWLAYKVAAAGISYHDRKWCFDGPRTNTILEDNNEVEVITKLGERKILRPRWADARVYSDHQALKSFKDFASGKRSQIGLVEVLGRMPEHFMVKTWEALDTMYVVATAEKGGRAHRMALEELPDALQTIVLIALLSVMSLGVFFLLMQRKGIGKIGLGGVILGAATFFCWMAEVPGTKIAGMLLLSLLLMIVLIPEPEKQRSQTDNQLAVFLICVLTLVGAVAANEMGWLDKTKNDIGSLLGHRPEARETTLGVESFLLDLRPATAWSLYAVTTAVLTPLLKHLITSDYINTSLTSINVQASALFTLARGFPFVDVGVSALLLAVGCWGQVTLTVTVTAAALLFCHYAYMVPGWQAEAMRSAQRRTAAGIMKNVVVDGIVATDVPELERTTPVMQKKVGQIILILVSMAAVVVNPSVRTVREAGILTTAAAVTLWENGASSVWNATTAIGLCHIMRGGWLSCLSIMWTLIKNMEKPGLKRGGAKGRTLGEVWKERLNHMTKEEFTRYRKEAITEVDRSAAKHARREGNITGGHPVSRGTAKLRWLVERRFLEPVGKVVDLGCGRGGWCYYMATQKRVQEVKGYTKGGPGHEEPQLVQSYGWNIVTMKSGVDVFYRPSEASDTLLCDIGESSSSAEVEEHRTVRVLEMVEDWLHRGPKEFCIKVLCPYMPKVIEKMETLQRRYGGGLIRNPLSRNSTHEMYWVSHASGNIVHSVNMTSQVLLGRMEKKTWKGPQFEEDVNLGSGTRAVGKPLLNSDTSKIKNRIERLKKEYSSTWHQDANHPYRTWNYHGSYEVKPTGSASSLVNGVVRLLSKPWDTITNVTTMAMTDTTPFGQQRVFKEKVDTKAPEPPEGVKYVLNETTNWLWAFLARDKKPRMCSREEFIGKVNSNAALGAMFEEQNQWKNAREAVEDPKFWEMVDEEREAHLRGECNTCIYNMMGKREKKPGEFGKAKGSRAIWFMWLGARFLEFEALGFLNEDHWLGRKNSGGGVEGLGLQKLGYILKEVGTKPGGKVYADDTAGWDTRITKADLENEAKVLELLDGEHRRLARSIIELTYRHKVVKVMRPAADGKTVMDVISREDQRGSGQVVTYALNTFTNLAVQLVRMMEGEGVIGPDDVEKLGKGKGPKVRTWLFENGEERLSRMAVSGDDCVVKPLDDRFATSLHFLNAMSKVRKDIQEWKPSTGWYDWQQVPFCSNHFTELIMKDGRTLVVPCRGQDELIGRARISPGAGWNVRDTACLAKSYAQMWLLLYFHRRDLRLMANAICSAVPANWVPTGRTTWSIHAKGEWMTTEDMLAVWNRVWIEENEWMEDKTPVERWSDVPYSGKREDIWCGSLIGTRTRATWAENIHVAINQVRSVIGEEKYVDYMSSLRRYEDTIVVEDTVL

Escherichia coli [9] = assay: Inhibition of wild-type Escherichia coli MurB compound preincubated for 10 mins before substrate addition at 25 uM measured after 15 mins by LC-MS method; method in brief: as §1
Escherichia coli [10] = assay: Inhibition of wild-type Escherichia coli MurD compound preincubated for 10 mins before substrate addition at 25 uM measured after 15 mins by LC-MS method; method in brief: as §1
[11] = GSH reactivity of the compound assessed as adducts formation by RP-HPLC analysis
Method in brief: (§3)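 Fresh aqueous glutathione (10 mM solution) was added to 50 mM Tris-maleate buffer, pH 7.5. The reaction was started with compound from 10 mM DMSO stock (final 250 μM). Mixtures were followed by reversed-phase HPLC on an ODS column with a gradient to 100% B; rate constants are given in l·mol⁻¹·s⁻¹.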

Escherichia coli [12] = assay: Inhibition of wild-type Escherichia coli MurA compound preincubated for 10 mins before substrate addition at 25 uM measured after 15 mins by LC-MS method
Prothrombin (Bos taurus) = Prothrombin (Bos taurus) (UniProt P00735); assay: Inhibition of Bovine thrombin using Boc-Val-Pro-Arg-AMC as substrate compound preincubated at 25 uM for 15 mins by fluorescence assay
Method in brief: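 Bovine thrombin (final 10 nM) was preincubated 15 min with 25 μM compound in 50 mM Tris-HCl pH 7.5, 150 mM NaCl, 0.05% Tween 20. The reaction was started with Boc-Val-Pro-Arg-AMC (50 μM final). Fluorescence (ex 355/em 460 nm) was monitored continuously for 10 min; activity taken as slope (RFU/s). Triplicate.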

Escherichia coli [13] = assay: Induction of covalent MurE enzyme adduct formation preincubated with UNAG substrate for 10 mins compound treated at 300 uM after 1 hr by ESI-MS analysis
[14] = GSH reactivity of the compound assessed as half life by RP-HPLC analysis
Escherichia coli [15] = assay: Induction of covalent MetAP enzyme adduct formation at 300 uM after 1 hr by ESI-MS analysis
Method in brief: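 E. coli MetAP (25 μM) was incubated with 300 μM compound for 60 min at 37 °C in 50 mM NH4HCO3, pH 7.9, with 200 μM CoCl2. Untreated enzyme served as control. Samples were spin-desalted on Sephadex G-25 and analysed by flow-injection ESI-MS in positive mode (isocratic water/acetonitrile 95/5 with 0.1% formic acid), looking for covalent adducts.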

HeLa = assay: Cytotoxicity against human HeLa cells assessed as reduction in cell viability after 24 hrs by CellTiter-Blue assay; format: cell-based
Method in brief: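 HeLa cells seeded in triplicate at 5×10^3 cells/well and grown 24 h at 37 °C/5% CO2. Compounds at varying concentrations were added as a 2x stock in phenol-red-free DMEM with FBS, penicillin/streptomycin, sodium pyruvate and L-glutamine, then left 24 h. Medium was replaced with CellTiter-Blue medium for 3 h. A570/A610 was read after background subtraction, as % of untreated controls; EC50 derived.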

Escherichia coli [16] = assay: Induction of covalent MurA enzyme adduct formation preincubated with UNAG substrate for 10 mins compound treated at 300 uM after 1 hr by ESI-MS analysis
Method in brief: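 E. coli MurA (25 μM) preincubated with UNAG 300 μM for 10 min at 37 °C, then test compound added at 300 μM. Incubation ran 60 min at 37 °C in 50 mM NH₄HCO₃, pH 7.9. Samples were spin-desalted on Sephadex G-25, then analysed by flow-injection positive-mode ESI-MS for enzyme adducts. Untreated enzyme served as control.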

[17] = GSH reactivity of the compound assessed as adducts formation meaured over 3 hrs by RP-HPLC analysis; method in brief: as §3

Row | SMILES | inhibition (Escherichia coli [1]) [%] | inhibition [2] [%] | inhibition (Escherichia coli [3]) [%] | inhibition (Escherichia coli [4]) [%] | inhibition (Escherichia coli [5]) [%] | Activity (Escherichia coli [6]) [L/mol/s] | inhibition [7] [%] | inhibition [8] [%] | inhibition (Escherichia coli [9]) [%] | inhibition (Escherichia coli [10]) [%] | Activity [11] [L/mol/s] | inhibition (Escherichia coli [12]) [%] | inhibition (Prothrombin (Bos taurus)) [%] | Activity (Escherichia coli [13]) [L/mol/s] | T1/2 [14] [h] | Activity (Escherichia coli [15]) [L/mol/s] | EC50 (HeLa) [µM] | Activity (Escherichia coli [16]) | Activity [17] [%]
1 | O=C(Nc1ccc(F)cc1)n1ccnc1 | < 15 | < 15 | < 15 | < 15 | < 15 | < 0.1 | < 15 | < 15 | < 15 | < 15 | < 0.1 | 28 | < 15 |  |  |  |  |  | 
2 | O=C(Nc1ccccc1)C1CC(Br)=NO1 (configuration not stated) | < 15 | < 15 | < 15 | < 15 | < 15 |  | < 15 | < 15 | < 15 | < 15 | < 0.1 | < 15 | < 15 | < 0.1 | > 200 | < 0.1 | > 100 | inactive | 
3 | O=C(Nc1ccccc1)n1ccnc1 [IMIDAZOLE-1-CARBOXYLIC ACID PHENYLAMIDE] | < 15 | < 15 | < 15 | < 15 | < 15 |  | < 15 | < 15 | < 15 | < 15 | < 0.1 | < 15 | < 15 | < 0.1 |  | < 0.1 | > 100 | inactive | 
4 | O=C(CCl)Nc1ccccc1 | < 15 | < 15 | < 15 | < 15 | < 15 |  | < 15 | < 15 | < 15 | < 15 | < 0.1 | < 15 | < 15 | < 0.1 |  | < 0.1 | 20.9 | inactive | 
5 | O=C(Nc1ccc([N+](=O)[O-])cc1)C1CC(Br)=NO1 (configuration not stated) | < 15 | < 15 | < 15 | 44 | 28 | < 0.1 | < 15 | < 15 | < 15 | < 15 | < 0.1 | < 15 | < 15 | < 0.1 | > 200 | < 0.1 | 73.4 |  | 
6 | C=CC(=O)Nc1ccccc1 | < 15 | < 15 | < 15 | < 15 | < 15 |  | < 15 | < 15 | < 15 | < 15 | < 0.1 | < 15 | < 15 | < 0.1 |  | < 0.1 | > 100 | inactive | < 5
7 | N#CCC(=O)Nc1ccccc1 | < 15 | < 15 | < 15 | 23 | < 15 |  | < 15 | < 15 | < 15 | < 15 | < 0.1 | < 15 | < 15 | < 0.1 |  | < 0.1 | > 100 | inactive | 
